Each structure is given as a SMILES string.

In data set [1] the target is T1, MAO-A (amine oxidase [flavin-containing] A) (Homo sapiens, UniProt P21397).
T1 sequence (P21397 whole entry): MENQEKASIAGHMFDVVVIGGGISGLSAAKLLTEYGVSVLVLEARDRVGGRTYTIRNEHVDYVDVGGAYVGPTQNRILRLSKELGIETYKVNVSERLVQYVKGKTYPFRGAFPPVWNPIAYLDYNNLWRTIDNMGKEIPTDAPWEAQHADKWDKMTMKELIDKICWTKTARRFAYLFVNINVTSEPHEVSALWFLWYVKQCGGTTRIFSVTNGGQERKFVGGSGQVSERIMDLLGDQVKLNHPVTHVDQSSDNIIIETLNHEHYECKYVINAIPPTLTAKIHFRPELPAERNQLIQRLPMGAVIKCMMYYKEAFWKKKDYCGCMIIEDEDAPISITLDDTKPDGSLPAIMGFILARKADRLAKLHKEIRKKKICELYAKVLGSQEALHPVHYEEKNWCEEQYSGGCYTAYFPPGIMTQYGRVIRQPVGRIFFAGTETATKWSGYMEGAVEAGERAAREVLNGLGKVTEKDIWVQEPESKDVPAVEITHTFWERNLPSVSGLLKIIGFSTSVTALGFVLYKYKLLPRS
Briefly: Inhibition of human MAOA at 100 uM incubated for 15 mins using p-tyramine substrate by Amplex red reagent based fluorescence assay. Particulars: human MAOA enzyme, probe p-tyramine. A digest of the protocol: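 hMAO-A was tested at a single concentration of 100 μM, with iproniazid as reference inhibitor.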

Data set [2] concerns the target T2, Amine oxidase [flavin-containing] B (Homo sapiens, UniProt P27338).
T2 sequence (P27338 whole entry): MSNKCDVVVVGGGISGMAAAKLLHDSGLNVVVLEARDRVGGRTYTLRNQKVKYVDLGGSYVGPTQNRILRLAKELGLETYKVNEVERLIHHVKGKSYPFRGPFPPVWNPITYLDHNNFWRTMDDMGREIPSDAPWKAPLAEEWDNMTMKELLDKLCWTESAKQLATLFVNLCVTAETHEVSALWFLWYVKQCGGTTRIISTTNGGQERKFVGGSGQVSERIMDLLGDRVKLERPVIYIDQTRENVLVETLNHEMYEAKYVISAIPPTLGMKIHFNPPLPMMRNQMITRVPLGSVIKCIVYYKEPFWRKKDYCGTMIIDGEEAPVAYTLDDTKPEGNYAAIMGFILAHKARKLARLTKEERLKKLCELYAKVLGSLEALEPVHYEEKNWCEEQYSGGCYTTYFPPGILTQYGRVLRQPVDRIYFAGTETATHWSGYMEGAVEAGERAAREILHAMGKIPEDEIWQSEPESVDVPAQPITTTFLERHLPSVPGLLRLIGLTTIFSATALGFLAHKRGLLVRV
Briefly: Inhibition of human MAOB incubated for 15 mins using p-tyramine substrate by Amplex red reagent based fluorescence assay.

The species named for data set [3] is Homo sapiens. In words: Selectivity index, ratio of IC50 for human MAOA to IC50 for human MAOB. Summed up: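 Selectivity index was computed as IC50 (MAO-A)/IC50 (MAO-B), each IC50 being the mean of three experiments.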
Data set [4] has as its target T2, Amine oxidase [flavin-containing] B. Briefly: Reversible inhibition of human MAOB at 2 fold enzymatic IC50 level pre-incubated for 0 to 60 mins using p-tyramine substrate and measured after 15 mins by Amplex red reagent based fluorescence assay. The note with it: 0.25 h.
Data set [5] has the same target. Briefly: Reversible inhibition of human MAOB at 2 fold enzymatic IC50 level pre-incubated for 0 mins using p-tyramine substrate and measured after 15 mins by Amplex red reagent based fluorescence assay. The note with it: 0.25 h.
The target is the same in data set [6]. In words: Reversible inhibition of human MAOB at 2 fold enzymatic IC50 level pre-incubated for 15 mins using p-tyramine substrate and measured after 15 mins by Amplex red reagent based fluorescence assay. Particulars: 0.25 h; call rule not given here.
Data set [7] shares this target. In words: Reversible inhibition of human MAOB at 2 fold enzymatic IC50 level pre-incubated for 30 mins using p-tyramine substrate and measured after 15 mins by Amplex red reagent based fluorescence assay. Particulars: 0.25 h.
For data set [8] the target is unchanged. In words: Reversible inhibition of human MAOB at 2 fold enzymatic IC50 level pre-incubated for 60 mins using p-tyramine substrate and measured after 15 mins by Amplex red reagent based fluorescence assay. Particulars: 0.25 h.
The target is the same in data set [9]. Briefly: Competitive inhibition of human MAOB at 0.095 to 0.38 uM using 50 to 500 uM p-tyramine substrate by Amplex red reagent dependent fluorescence assay based Lineweaver-Burk plot analysis. A digest of the protocol:
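Kinetics were run as Michaelis-Menten experiments. Rates were measured at five p-tyramine concentrations (50-500 μM), with four inhibitor concentrations (0, 0.095, 0.19 and 0.38 μM). Inhibition type was assigned from overlaid double-reciprocal Lineweaver-Burk plots.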

Data set [10] relates to SH-SY5Y. Briefly: Cytotoxicity in human SH-SY5Y cells assessed as reduction in cell viability at 3 to 50 uM incubated for 48 hrs by MTT assay. The format is cell-based. Summed up:
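SH-SY5Y cells were exposed to various concentrations of test compound for 48 h, then viability was read by MTT assay. Results are expressed as percentage of control cells, mean ± SD of three independent experiments.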
(In general: Tetrazolium assays rely on reduction of a dye to a coloured formazan, in cell work by metabolically active cells.)

For data set [11], the target named is T3, Amine oxidase [flavin-containing] A (Homo sapiens, UniProt P21397).
T3 sequence (P21397 whole entry): T1 sequence (P21397 whole entry)
In words: Inhibition of human MAOA incubated for 15 mins using p-tyramine substrate by Amplex red reagent based fluorescence assay. A digest of the protocol:
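IC50 against hMAO-A is reported as mean ± SEM of three experiments, with iproniazid as reference.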

In general, inhibition refers to the drop in the measured response relative to a control, in per cent. Read a high inhibition as strong suppression. What is called IC50 is the midpoint of a concentration-inhibition curve. High values mean a need for much substance, low ones inhibition by little substance. In turn, `Cc1ccc(COc2cccc(Br)c2)cc1` returned an inhibition at 0.25 h, 100 µM in [1] of 24%. The compound further registered an IC50 in [2] of 1.53 µM. For the same compound, the Ratio IC50 in data set [3] was greater than 65.4.
Consider `Brc1cccc(COc2cccc(Br)c2)c1`, for which the inhibition at 0.25 h, 100 µM in data set [1] was found to be 27%. The compound further yielded an IC50 in data set [2] of 0.76 µM. Also, the Ratio IC50 in data set [3] is greater than 132.
On the same counts, the results for `COc1cccc(OCc2ccc(C)cc2)c1` are 26%, 14.6 µM and greater than 6.8.
In data set [1], `COc1cccc(OCc2cccc(C)c2)c1` came in with an inhibition at 0.25 h, 100 µM of 23%. In data set [2], it took 10.9 µM to reach half-maximal inhibition (IC50). Moreover, the Ratio IC50 in data set [3] is greater than 9.2.
As to `Brc1ccc(COc2cccc(Br)c2)cc1`, the inhibition at 0.25 h, 100 µM in data set [1] worked out at 30%. Further, in data set [2], the IC50 turned out to be 0.35 µM. Further, the “inhibition (INH)” value in [4] was “Active”; in data set [5] it was 44.8%; in data set [6] it was 44.9%; in [7], 48.6%; in data set [8] it was 49.2%; in data set [9], “Active”. Also, the Activity result in [10] is given as “Non-Toxic”.
For `O=Cc1cccc(OCc2ccc(F)cc2)c1`, the IC50 in [11] worked out at 42.5 µM; in [2], 0.93 µM. The Ratio IC50 in data set [3] was 45.7.
On to `Cc1cccc(COc2cccc(Br)c2)c1`, for which the inhibition at 0.25 h, 100 µM in data set [1] came to 43%. This compound also displayed an IC50 in data set [2] of 1.98 µM. Also, the Ratio IC50 in data set [3] was greater than 50.5.
As to `Cc1cccc(COc2cccc(C=O)c2)c1`, the IC50 in [11] is 51.6 µM; in data set [2] it was 2.91 µM. Further, the Ratio IC50 in data set [3] was found to be 17.7.
On the same counts, the results for `O=Cc1cccc(OCc2cccc(F)c2)c1` are 64.2 µM, 1.21 µM and 53.1.
As for `Fc1ccc(COc2cccc(Br)c2)cc1`, in data set [1], the inhibition at 0.25 h, 100 µM came out at 31%. The IC50 in data set [2] was 0.58 µM. Further, in [3], the Ratio IC50 is greater than 172.
On the same counts, the results for `Brc1cccc(OCc2ccccc2)c1` are 23%, 2.73 µM and greater than 36.6.
As to `O=Cc1cccc(OCc2ccc(Br)cc2)c1`, the IC50 in data set [11] was found to be 27.9 µM; in data set [2], 0.19 µM. Also, the “inhibition (INH)” value in data set [4] is reported as “Active”; in data set [5], 46.4%; in data set [6] it was 45.8%; in data set [7] it was 49.9%; in data set [8], 49.5%. Also, in data set [10], the Activity entry is “Non-Toxic”.
As to `COc1cccc(OCc2ccc(F)cc2)c1`, the inhibition at 0.25 h, 100 µM in data set [1] came to 22%. For the same compound, the concentration for half-maximal inhibition (IC50) in [2] came out at 15.6 µM. Besides, the Ratio IC50 in data set [3] is greater than 6.4.
Regarding `COc1cccc(OCc2ccccc2)c1`, the inhibition at 0.25 h, 100 µM in data set [1] is 25%. In [2], inhibition was half-maximal at 15.8 µM (IC50). Moreover, the Ratio IC50 in data set [3] was greater than 6.3.
Regarding `Fc1cccc(COc2cccc(Br)c2)c1`, in data set [1], the inhibition at 0.25 h, 100 µM came to 37%. For the same compound, the IC50 in data set [2] came to 1.06 µM. Moreover, the Ratio IC50 in [3] is greater than 94.3.
`COc1cccc(OCc2cccc(Br)c2)c1`: the inhibition at 0.25 h, 100 µM in data set [1] came to 22%. The IC50 in data set [2] worked out at 19.3 µM. Also, in data set [3], the Ratio IC50 was greater than 5.2.
With `O=Cc1cccc(OCc2cccc(Br)c2)c1`, the figures for the IC50 in data set [11] and in [2] were 28.2 µM and 0.53 µM, respectively. Further, in data set [3], the Ratio IC50 stood at 53.2.
On the same counts, the results for `Cc1ccc(COc2cccc(C=O)c2)cc1` are 64.8 µM, 2.53 µM and 25.6.
On the same counts, the results for `O=Cc1cccc(OCc2ccccc2)c1` are 45.6 µM, 1.96 µM and 23.3.
In turn, `COc1cccc(OCc2cccc(F)c2)c1` came in with an inhibition at 0.25 h, 100 µM in [1] of 19%. This compound also had a 50% inhibitory concentration (IC50) in [2] of 12.3 µM. The Ratio IC50 in data set [3] was greater than 8.1.
On the same counts, the results for `COc1cccc(OCc2ccc(Br)cc2)c1` are 25%, 8.63 µM and greater than 11.6.

The record behind these values is ChEMBL document CHEMBL4138066, “Synthesis and evaluation of small molecules bearing a benzyloxy substituent as novel and potent monoamine oxidase inhibitors” (Medchemcomm, 2017).
